For 2 compounds, inhibition, Activity and IC50 results are on record in ChEMBL document CHEMBL4118097, “Selective Inhibitors of Dual Leucine Zipper Kinase (DLK, MAP3K12) with Activity in a Model of Alzheimer's Disease” (J Med Chem, 2017).

The target in assay [1] is Protein kinase C theta type (Homo sapiens) (UniProt Q04759). The assay is described as follows: Inhibition of PKCtheta (unknown origin) at 1 uM by FRET assay relative to control.
For assay [2], the species on record is Homo sapiens. The assay is described as follows: Binding affinity to L-type calcium channel dihydropyridine binding site (unknown origin) receptor at 10 uM relative to control. Put shortly: (§1)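 Broad radioligand-binding and enzyme screening panel covering 42 targets (biogenic amine and neuropeptide receptors, ion channels, neurotransmitter transporters, acetylcholinesterase). Single test concentration of 10 μM. Results expressed as binding relative to control, with a hit defined as >50% of control.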

Assay [3] deals with Protein kinase C eta type (Homo sapiens) (UniProt P24723). The assay is described as follows: Inhibition of PKCeta (unknown origin) at 1 uM by FRET assay relative to control.
Assay [4] has as its target Mitogen-activated protein kinase 11 (Homo sapiens) (UniProt Q15759). The assay is described as follows: Inhibition of recombinant full length His-tagged human p38beta expressed in baculovirus expression system at 1 uM by FRET assay relative to control.
Assay [5] concerns the target Tyrosine-protein kinase Srms (Homo sapiens) (UniProt Q9H3Y6). The assay is described as follows: Inhibition of recombinant full length GST-tagged human Srm cytoplasmic domain expressed in baculovirus expression system at 1 uM by FRET assay relative to control. Put shortly:
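Part of a 220-kinase panel run at a single concentration of 1 μM. Z′-LYTE format: phosphorylation of a labelled peptide read by FRET. Values reported as percent inhibition.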

For assay [6], the target named is Mitogen-activated protein kinase 9 (Homo sapiens, UniProt P45984). The assay is described as follows: Inhibition of recombinant full length His-tagged human JNK2 ([…]) expressed in baculovirus expression system at by FRET assay.
The species entered for assay [7] is Homo sapiens. The assay is described as follows: Binding affinity to PDE rolipram binding site (unknown origin) receptor at 10 uM relative to control. Put shortly:
as §1

Assay [8] has as its target RAC-beta serine/threonine-protein kinase (Homo sapiens) (UniProt P31751). The assay is described as follows: Inhibition of recombinant full length His-tagged human AKT2 expressed in baculovirus expression system at 1 uM by FRET assay relative to control.
Assay [9] addresses 5-hydroxytryptamine receptor 2A (Homo sapiens) (UniProt P28223). The assay is described as follows: Binding affinity to 5HT2A receptor (unknown origin) receptor at 10 uM relative to control. In short, it runs like this: as §1
For assay [10], the target named is Peroxisome proliferator-activated receptor delta (Homo sapiens) (UniProt Q03181). The assay is described as follows: Binding affinity to recombinant human PPARdelta at 10 uM relative to control. In short, it runs like this: as §1
Assay [11] deals with T1, Mitogen-activated protein kinase kinase kinase 12 (Homo sapiens, UniProt Q12852).
T1 sequence (Q12852 whole entry): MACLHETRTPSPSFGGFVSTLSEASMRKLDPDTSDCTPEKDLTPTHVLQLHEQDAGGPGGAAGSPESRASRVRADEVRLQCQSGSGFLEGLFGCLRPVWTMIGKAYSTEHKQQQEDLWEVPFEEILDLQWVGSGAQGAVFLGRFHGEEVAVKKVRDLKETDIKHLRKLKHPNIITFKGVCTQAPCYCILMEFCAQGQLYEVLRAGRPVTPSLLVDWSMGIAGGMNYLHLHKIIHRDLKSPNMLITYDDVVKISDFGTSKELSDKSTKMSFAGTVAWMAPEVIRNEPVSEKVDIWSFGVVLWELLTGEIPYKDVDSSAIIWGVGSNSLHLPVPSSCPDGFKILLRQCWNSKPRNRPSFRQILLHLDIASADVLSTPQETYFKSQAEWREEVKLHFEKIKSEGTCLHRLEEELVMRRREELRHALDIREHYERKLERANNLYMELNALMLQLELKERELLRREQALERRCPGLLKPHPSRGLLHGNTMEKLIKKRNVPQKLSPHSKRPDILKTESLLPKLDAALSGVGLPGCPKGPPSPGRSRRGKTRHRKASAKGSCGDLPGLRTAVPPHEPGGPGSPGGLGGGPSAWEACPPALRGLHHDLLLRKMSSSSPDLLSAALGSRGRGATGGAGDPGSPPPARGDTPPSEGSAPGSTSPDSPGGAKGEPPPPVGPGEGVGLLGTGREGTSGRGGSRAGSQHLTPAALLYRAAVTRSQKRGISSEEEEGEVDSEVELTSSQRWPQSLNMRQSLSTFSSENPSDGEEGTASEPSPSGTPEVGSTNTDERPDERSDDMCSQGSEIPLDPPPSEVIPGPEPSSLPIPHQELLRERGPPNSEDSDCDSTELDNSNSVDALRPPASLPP
The assay is described as follows: Inhibition of doxycycline inducible human DLK transfected in HEK293 cells assessed as JNK phosphorylation after […] by Hoechst-33342 staining-based assay. It counts as cell-based.

The species named for assay [12] is Homo sapiens. The assay is described as follows: Binding affinity to KATP (unknown origin) receptor at 10 uM relative to control. Put shortly: as §1
Assay [13] concerns the target G protein-coupled receptor kinase 5 (Homo sapiens) (UniProt P34947). The assay is described as follows: Inhibition of recombinant full length GST-tagged human GRK5 expressed in baculovirus expression system at 1 uM by FRET relative to control. Put shortly: (§2)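 Single-concentration screen at 1 μM in Life Technologies SelectScreen, across a 220-kinase panel. Z′-LYTE format measures phosphorylation of a labeled peptide by FRET. Results are reported as percent inhibition.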

The target of assay [14] is Interleukin-1 receptor-associated kinase 4 (Homo sapiens) (UniProt Q9NWZ3). The assay is described as follows: Inhibition of recombinant full length His-tagged human IRAK4 expressed in baculovirus expression system at 1 uM by FRET relative to control.
Assay [15] addresses Tyrosine-protein kinase SYK (Homo sapiens) (UniProt P43405). The assay is described as follows: Inhibition of recombinant full length N-terminal GST-tagged human Syk cytoplasmic domain expressed in baculovirus expression system at 1 uM by FRET assay relative to control.
Assay [16] has as its target Tyrosine-protein kinase Lck (Homo sapiens) (UniProt P06239). The assay is described as follows: Inhibition of recombinant full length His-tagged human Lck expressed in baculovirus at 1 uM by FRET assay relative to control.
The target in assay [17] is Ribosomal protein S6 kinase alpha-5 (Homo sapiens) (UniProt O75582). The assay is described as follows: Inhibition of recombinant full length GST-tagged human MSK1 expressed in baculovirus at 1 uM by FRET assay relative to control. In short, it runs like this:
as §2

The target of assay [18] is Angiopoietin-1 receptor (Homo sapiens) (UniProt Q02763). The assay is described as follows: Inhibition of recombinant GST-tagged human Tie2 cytoplasmic domain (817 to 1101 residues) expressed in baculovirus expression system at 1 uM by FRET assay relative to control. In short, it runs like this:
(§3)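 Single-point screen at 1 μM compound in a 220-kinase panel run by Life Technologies (SelectScreen). Z′-LYTE format: phosphorylation of a labeled peptide substrate read by FRET. Values are reported as percent inhibition.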

The target of assay [19] is Tyrosine-protein kinase Mer (Homo sapiens) (UniProt Q12866). The assay is described as follows: Inhibition of recombinant GST-tagged human Mer cytoplasmic domain expressed in baculovirus expression system at 1 uM by FRET assay relative to control. In short, it runs like this:
as §3

The target in assay [20] is Serine/threonine-protein kinase Nek6 (Homo sapiens) (UniProt Q9HC98). The assay is described as follows: Inhibition of recombinant GST-tagged human NEK6 catalytic domain expressed in baculovirus expression system at 1 uM by FRET assay relative to control. In short, it runs like this: as §3
The target in assay [21] is Mitogen-activated protein kinase 13 (Homo sapiens) (UniProt O15264). The assay is described as follows: Inhibition of recombinant full length His-tagged human p38delta expressed in baculovirus expression system at 1 uM by FRET assay relative to control.

Molecules are shown by their SMILES.

Sequence of 5-hydroxytryptamine receptor 2A (Homo sapiens) (P28223 whole entry): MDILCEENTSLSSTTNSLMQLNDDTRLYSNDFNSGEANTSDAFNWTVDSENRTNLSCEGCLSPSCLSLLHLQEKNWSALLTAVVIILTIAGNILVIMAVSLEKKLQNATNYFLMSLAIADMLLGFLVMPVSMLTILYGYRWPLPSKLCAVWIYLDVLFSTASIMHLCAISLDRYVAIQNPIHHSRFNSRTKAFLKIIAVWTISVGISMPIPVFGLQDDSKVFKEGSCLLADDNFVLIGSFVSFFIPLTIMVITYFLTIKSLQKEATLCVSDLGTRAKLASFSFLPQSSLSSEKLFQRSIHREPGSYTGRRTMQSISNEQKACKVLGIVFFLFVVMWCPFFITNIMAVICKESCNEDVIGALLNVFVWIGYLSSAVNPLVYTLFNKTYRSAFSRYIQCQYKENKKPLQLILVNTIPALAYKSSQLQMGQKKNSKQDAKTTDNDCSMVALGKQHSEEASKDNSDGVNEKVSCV
Sequence of Tyrosine-protein kinase Srms (Homo sapiens) (Q9H3Y6 whole entry, the tested form may be a part): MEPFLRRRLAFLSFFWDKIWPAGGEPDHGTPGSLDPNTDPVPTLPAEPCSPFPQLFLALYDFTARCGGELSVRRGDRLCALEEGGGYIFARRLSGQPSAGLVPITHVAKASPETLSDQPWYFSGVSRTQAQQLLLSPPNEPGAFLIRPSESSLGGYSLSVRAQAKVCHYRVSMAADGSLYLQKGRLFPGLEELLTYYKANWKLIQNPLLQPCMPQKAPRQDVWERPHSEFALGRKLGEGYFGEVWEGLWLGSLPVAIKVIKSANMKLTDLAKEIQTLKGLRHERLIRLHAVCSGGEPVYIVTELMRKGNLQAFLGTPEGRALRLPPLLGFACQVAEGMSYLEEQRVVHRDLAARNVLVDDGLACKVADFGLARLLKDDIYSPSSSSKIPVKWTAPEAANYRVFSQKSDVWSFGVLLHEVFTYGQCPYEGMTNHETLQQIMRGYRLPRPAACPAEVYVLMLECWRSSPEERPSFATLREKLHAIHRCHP
Sequence of Protein kinase C theta type (Homo sapiens) (Q04759 whole entry, looked up): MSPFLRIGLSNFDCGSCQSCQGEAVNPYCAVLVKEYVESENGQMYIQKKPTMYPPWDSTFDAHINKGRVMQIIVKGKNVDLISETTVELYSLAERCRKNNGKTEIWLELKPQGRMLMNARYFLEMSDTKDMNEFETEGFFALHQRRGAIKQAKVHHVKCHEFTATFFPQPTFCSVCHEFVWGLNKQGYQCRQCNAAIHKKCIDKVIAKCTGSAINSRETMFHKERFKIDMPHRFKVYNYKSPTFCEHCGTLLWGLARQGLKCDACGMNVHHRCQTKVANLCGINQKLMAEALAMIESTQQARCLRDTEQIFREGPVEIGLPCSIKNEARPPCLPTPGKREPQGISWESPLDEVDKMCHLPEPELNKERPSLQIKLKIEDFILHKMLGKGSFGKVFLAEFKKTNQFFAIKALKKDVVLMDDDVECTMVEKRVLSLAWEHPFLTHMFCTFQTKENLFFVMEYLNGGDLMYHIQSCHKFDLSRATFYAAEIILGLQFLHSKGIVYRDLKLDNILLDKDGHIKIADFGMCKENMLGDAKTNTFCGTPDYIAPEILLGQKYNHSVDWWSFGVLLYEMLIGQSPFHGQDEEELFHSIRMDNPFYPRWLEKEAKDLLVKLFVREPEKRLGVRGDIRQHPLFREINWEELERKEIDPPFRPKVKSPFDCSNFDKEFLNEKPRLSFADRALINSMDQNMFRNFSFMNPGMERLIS
Sequence of Mitogen-activated protein kinase 13 (Homo sapiens) (O15264 whole entry): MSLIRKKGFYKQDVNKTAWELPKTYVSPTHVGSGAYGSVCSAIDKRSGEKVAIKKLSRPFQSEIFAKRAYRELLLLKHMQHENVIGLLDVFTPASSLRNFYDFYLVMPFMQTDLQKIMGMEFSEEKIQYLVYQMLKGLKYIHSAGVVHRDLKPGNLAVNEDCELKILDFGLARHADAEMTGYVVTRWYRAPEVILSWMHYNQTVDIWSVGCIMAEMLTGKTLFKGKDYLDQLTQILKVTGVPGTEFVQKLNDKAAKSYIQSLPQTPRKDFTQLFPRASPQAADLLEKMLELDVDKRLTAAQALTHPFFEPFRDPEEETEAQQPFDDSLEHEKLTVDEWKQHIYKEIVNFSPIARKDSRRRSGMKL
Sequence of Peroxisome proliferator-activated receptor delta (Homo sapiens) (Q03181 whole entry): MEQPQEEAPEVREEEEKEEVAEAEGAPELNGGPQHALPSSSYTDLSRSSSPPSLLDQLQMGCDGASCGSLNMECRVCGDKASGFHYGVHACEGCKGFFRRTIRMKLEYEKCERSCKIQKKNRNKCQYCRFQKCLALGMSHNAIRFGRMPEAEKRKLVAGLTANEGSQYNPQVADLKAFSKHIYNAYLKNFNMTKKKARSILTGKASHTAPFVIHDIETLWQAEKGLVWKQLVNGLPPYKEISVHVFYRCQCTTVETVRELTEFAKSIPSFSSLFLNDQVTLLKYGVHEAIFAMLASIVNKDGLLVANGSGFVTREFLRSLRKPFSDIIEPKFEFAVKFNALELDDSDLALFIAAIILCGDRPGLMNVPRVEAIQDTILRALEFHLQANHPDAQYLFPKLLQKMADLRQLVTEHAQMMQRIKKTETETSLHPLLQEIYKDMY
Sequence of Mitogen-activated protein kinase 11 (Homo sapiens) (Q15759 whole entry, the tested form may be a part): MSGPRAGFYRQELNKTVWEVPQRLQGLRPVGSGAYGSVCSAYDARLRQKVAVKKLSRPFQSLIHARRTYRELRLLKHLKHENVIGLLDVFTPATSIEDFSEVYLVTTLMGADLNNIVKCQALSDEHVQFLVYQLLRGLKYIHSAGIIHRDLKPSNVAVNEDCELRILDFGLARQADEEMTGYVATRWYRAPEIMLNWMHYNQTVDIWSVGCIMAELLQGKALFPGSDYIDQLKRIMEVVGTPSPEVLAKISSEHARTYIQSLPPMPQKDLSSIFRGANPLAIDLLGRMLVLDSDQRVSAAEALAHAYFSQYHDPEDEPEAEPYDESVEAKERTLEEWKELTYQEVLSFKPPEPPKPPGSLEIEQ
Sequence of Protein kinase C eta type (Homo sapiens) (P24723 whole entry): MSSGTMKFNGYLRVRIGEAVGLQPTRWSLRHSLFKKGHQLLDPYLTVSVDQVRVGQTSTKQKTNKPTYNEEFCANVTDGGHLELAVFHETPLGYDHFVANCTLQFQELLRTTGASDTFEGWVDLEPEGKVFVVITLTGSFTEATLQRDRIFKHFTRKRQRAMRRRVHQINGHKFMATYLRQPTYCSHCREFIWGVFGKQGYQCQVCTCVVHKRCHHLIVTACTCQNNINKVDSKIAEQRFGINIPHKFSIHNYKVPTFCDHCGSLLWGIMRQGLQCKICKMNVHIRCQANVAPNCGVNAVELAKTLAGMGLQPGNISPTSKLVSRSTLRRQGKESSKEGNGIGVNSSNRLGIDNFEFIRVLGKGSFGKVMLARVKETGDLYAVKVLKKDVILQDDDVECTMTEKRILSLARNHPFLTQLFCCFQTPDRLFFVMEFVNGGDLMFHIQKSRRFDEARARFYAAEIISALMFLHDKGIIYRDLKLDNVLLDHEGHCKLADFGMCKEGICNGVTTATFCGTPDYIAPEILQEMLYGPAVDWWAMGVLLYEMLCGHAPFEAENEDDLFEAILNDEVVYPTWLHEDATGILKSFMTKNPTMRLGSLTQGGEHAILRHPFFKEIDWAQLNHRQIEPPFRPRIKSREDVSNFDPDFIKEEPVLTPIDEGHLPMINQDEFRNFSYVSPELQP
Sequence of Tyrosine-protein kinase Mer (Homo sapiens) (Q12866 whole entry, the tested form may be a part): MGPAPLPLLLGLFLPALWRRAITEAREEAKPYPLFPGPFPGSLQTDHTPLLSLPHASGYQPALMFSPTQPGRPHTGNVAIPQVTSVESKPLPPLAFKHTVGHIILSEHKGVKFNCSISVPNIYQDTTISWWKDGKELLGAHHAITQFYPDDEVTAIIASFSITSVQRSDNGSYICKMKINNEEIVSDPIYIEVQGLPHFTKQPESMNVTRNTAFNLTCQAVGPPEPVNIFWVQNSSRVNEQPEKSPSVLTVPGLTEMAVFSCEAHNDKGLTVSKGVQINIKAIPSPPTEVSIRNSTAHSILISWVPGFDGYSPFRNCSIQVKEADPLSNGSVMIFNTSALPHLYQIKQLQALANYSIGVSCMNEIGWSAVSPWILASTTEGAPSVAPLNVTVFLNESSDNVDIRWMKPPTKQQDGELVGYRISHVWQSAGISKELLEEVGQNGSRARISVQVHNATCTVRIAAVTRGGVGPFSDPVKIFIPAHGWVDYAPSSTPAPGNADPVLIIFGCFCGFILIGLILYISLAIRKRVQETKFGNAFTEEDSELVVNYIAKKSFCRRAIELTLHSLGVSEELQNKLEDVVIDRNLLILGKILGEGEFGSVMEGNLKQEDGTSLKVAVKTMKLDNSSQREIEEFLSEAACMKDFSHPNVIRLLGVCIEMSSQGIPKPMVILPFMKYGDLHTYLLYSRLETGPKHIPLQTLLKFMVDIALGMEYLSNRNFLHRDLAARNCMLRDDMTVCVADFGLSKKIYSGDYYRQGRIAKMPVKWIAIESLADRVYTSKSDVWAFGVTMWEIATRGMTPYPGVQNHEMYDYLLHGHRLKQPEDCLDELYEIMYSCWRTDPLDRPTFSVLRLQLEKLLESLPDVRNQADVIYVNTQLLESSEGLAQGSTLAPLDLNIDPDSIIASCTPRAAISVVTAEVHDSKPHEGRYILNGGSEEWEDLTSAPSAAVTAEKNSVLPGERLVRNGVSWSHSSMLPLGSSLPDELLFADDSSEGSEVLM
Sequence of Mitogen-activated protein kinase 9 (P45984 whole entry): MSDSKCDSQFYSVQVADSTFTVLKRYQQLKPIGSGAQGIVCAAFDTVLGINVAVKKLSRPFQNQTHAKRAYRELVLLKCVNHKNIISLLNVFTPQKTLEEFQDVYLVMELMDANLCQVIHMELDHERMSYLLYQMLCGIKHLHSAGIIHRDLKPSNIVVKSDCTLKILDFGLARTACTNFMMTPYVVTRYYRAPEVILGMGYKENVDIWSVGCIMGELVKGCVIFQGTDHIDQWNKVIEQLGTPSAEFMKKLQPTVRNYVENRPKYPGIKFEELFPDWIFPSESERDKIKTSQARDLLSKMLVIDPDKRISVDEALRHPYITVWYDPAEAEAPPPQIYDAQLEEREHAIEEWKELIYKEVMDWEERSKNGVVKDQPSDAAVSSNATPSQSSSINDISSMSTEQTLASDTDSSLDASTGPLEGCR

On to `CC(C)n1nc(-c2cnc(N)c(OC(F)(F)F)c2)cc1[C@H]1[C@@H]2CN(C3COC3)C[C@@H]21`, for which the inhibition in assay [1] is 9.3%; in assay [3], 1.7%; in assay [4], 9.3%; in assay [5], -2.5%; in assay [8] it was 3.1%; in assay [13], -1.3%. For the same compound, the inhibition in assay [14] was -1.3%; in assay [15], 26.8%; in assay [16], 7.5%; in assay [17] it was 7.2%; in assay [18], 13.7%; in assay [19] it was 22.5%. The figures for the inhibition in assay [20] and in assay [21] were 5.1% and 10.5%, respectively. Also, the Activity in assay [2], in [7], in assay [9], in assay [10] and in assay [12] was more than 50% throughout. The IC50 in [6] was more than 10000 nM; in assay [11], 195 nM.
In the case of `Nc1ncc(-c2cc([C@H]3[C@@H]4CN(C5COC5)C[C@@H]43)n(CC3CC3)n2)cc1C(F)(F)F`, the inhibition was 0.3% in [1]; -3.9% in [3]; 2.5% in [4]; 4% in [5]; -0.3% in [8]; -8.1% in assay [13]. For the same compound, the inhibition in [14] is 5.3%; in [15] it was 30.6%; in assay [16], 36.1%; in assay [17], 1.9%; in assay [18], 4.6%; in assay [19], 37%. Also, the inhibition in assay [20] came out at 0.3%; in [21] it was 3.8%. Also, the Activity in [2], in assay [7], in [9], in [10] and in [12] was more than 50% in each case. Besides, the results for the IC50 in assay [6] and in assay [11] were more than 10000 nM and 144 nM, respectively.
